In ChEMBL document CHEMBL1649388, “Imidazo[2,1-b]thiazole carbohydrate derivatives: Synthesis and antiviral activity against Junin virus, agent of Argentine hemorrhagic fever” (Eur J Med Chem, 2011):

How the values were obtained:
[1] = Selectivity index, ratio of CC50 for african green monkey Vero cells to EC50 for Junin virus IV4454 infected in african green monkey Vero cells; type: toxicity, cell-based; details: read-out: Selectivity Index
Junin virus [2] = assay: Antiviral activity against Junin virus IV4454 infected in african green monkey Vero cells assessed as reduction in virus yield after 48 hrs by plaque assay; type: functional, organism-based; details: Mammarenavirus juninense
[3] = (§1) Cytotoxicity against african green monkey Vero cells after 48 hrs by MTT assay; type: cell-based, Chlorocebus sabaeus; details: chlorocebus sabaeus, Vero cells
Outline: (§2)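 Confluent Vero cultures were exposed to a range of compound concentrations, three wells per concentration, for 48 h at 37 °C. Viability was read by MTT at 595 nm. CC₅₀ is the concentration reducing MTT signal by 50% versus untreated controls. Mean of three determinations.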

Junin virus [4] = assay: Antiviral activity against Junin virus IV4454 infected in african green monkey Vero cells assessed as reduction in virus yield treated for 1.5 hrs before viral infection measured by plaque assay relative to control; type: functional, organism-based; details: Mammarenavirus juninense
Junin virus [5] = assay: Antiviral activity against Junin virus IV4454 infected in african green monkey Vero cells assessed as reduction in virus yield at 50 to 200 uM treated for 1.5 hrs before viral infection measured by plaque assay relative to control; type: functional, Mammarenavirus juninense
Vero = assay: as §1; type: cell-based, Chlorocebus sabaeus; details: Chlorocebus sabaeus, Vero, 48 h; outline: as §2

Work on CC(=O)O[C@@H]1[C@H]2OC(C)(C)O[C@H]2O[C@@H]1C(=O)c1cnc2sc(C(=O)c3ccc(Cl)cc3)cn12 yielded a selectivity ratio [1] of 9.3, an EC50 (Junin virus [2]) of 7.5 µM and a CC50 at 48 h [3] of 70 µM.
Work on COC1[C@@H](C(=O)c2cnc3sc(C(=O)c4ccc(Br)cc4)cn23)O[C@@H]2OC(C)(C)O[C@H]12 (single isomer, unassigned) yielded a selectivity ratio [1] of 268, an EC50 (Junin virus [2]) of 1.1 µM and a CC50 at 48 h [3] of 295 µM. The inhibition (Junin virus [4]) was “Dose-dependent effect” and the “fold change (FC)” value (Junin virus [5]) was 15.
In the case of CO[C@@H]1[C@H]2OC(C)(C)O[C@H]2O[C@@H]1C(=O)c1cn2cc(C(=O)c3ccc(Br)cc3)nc2s1, the selectivity ratio [1] is reported as 81.6, the EC50 (Junin virus [2]) is reported as 4.3 µM and the CC50 at 48 h [3] is reported as 351 µM.
CC(=O)O[C@@H]1[C@H]2OC(C)(C)O[C@H]2O[C@@H]1C(=O)c1cnc2sc(C(=O)c3ccc(Br)cc3)cn12 showed a selectivity ratio [1] of 24.8, an EC50 (Junin virus [2]) of 5.6 µM and a CC50 at 48 h [3] of 139 µM.
For CO[C@@H]1[C@H]2OC(C)(C)O[C@H]2O[C@@H]1C(=O)c1cn2cc(C(=O)c3ccc(Cl)cc3)nc2s1, the selectivity ratio [1] was > 33.6, the EC50 (Junin virus [2]) was 11.9 µM and the CC50 at 48 h [3] was > 400 µM.
For NC(=O)c1ncn([C@@H]2O[C@H](CO)[C@@H](O)[C@H]2O)n1 [RIBAVIRIN], the selectivity ratio [1] was > 21.6, the EC50 (Junin virus [2]) was 18.5 µM and the IC50 (Vero) was > 400 µM.
With CC(=O)O[C@@H]1[C@H]2OC(C)(C)O[C@H]2O[C@@H]1C(=O)c1cnc2sc(C(=O)c3ccc(F)cc3)cn12 the selectivity ratio [1] was > 81.6, the EC50 (Junin virus [2]) was 4.9 µM and the CC50 at 48 h [3] was > 400 µM.
For CO[C@@H]1[C@H]2OC(C)(C)O[C@H]2O[C@@H]1C(=O)c1cn2cc(C(=O)c3ccc(F)cc3)nc2s1, the selectivity ratio [1] was > 138, the EC50 (Junin virus [2]) was 2.9 µM and the CC50 at 48 h [3] was > 400 µM.
With CO[C@@H]1[C@H]2OC(C)(C)O[C@H]2O[C@@H]1C(=O)c1cnc2sc(C(=O)c3ccc(F)cc3)cn12 the selectivity ratio [1] was > 5.1, the EC50 (Junin virus [2]) was 78.3 µM and the CC50 at 48 h [3] was > 400 µM.
For COC1[C@@H](C(=O)c2cnc3sc(C(=O)c4ccccc4)cn23)O[C@@H]2OC(C)(C)O[C@H]12 (single isomer, unassigned), the selectivity ratio [1] was > 21.6, the EC50 (Junin virus [2]) was 18.5 µM and the CC50 at 48 h [3] was > 400 µM.
With CO[C@@H]1[C@H]2OC(C)(C)O[C@H]2O[C@@H]1C(=O)c1cnc2sc(C(=O)c3ccc(Cl)cc3)cn12 the selectivity ratio [1] was 464, the EC50 (Junin virus [2]) was 0.8 µM and the CC50 at 48 h [3] was 371 µM.
In the case of CC(=O)O[C@@H]1[C@H]2OC(C)(C)O[C@H]2O[C@@H]1C(=O)c1cnc2sc(C(=O)c3ccccc3)cn12, the selectivity ratio [1] is reported as > 50.6, the EC50 (Junin virus [2]) is reported as 7.9 µM and the CC50 at 48 h [3] is reported as > 400 µM.
With CO[C@@H]1[C@H]2OC(C)(C)O[C@H]2O[C@@H]1C(=O)c1cn2cc(C(=O)c3ccccc3)nc2s1 the selectivity ratio [1] was > 32.5, the EC50 (Junin virus [2]) was 12.3 µM and the CC50 at 48 h [3] was > 400 µM.
